# Screening results (PubChem BioAssay)
# Myeloid diff MLP: myeloid differentiation induction. ER-HoxA9 myeloid progenitors, lysozyme-GFP differentiation, flow cytometry. calls only at 10 µM. 1% of 360,000 active;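 active = normalized GFP-positive differentiation at or above the plate's own cutoff, the solvent-only control mean plus 3 SD; inconclusive = no clear call, values can overlap the other calls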;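 also: cells exposed to compound for four days before flow analysis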
# CSN inh: inhibitors of human CSN-mediated cullin deneddylation; Q92905; Purified CSN, SCF-Nedd8-OG deneddylation, fluorescence polarization; inhibition, % at 12.5 µM; 0.38% of 360,000 active; AID 651999;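 active = pattern-corrected inhibition above about 35%, with an unprinted fluorescence ratio check between 0.5 and 1.5, limit read from the data, passing the limit was not always enough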;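 also: 0% = enzyme with substrate and 100% = substrate without enzyme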
#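 Material: purified human Csn5 enzyme expressed in HEK293T cells / Medium: Tris buffer pH 7.5, NaCl, DTT, Tween-20, trehalose, ovalbumin / Compound dosing: 12.5 µM single point / Schedule: 90 min incubation of compound, enzyme and substrate at room temperature / Signal: fluorescence polarization of the substrate / Control set: no-enzyme wells high, enzyme-with-substrate wells low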
# Exocytosis inh: blocks lytic granule exocytosis; 0.66% of 360,000 active; inhibition, % at 10 µM; AID 651702; TALL-104 LAMP-1 surface exposure, flow cytometry; cells stimulated with thapsigargin and PMA;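 active = inhibition above about 55%, limit read from the data; inconclusive = no clear call, values can overlap the other calls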
# HNF4A DNA FP: change in binding of human HNF4 alpha to DNA | P41235 | HNF4a-FITC DNA binding, fluorescence polarization, 1 h | activity change, % at 10 µM | 0.3% of 360,000 active | AID 1224865; in the data active = activity change above about 30%, passing the limit was not always enough
# CSN5 deneddyl: validation of inhibitors of human CSN-mediated cullin deneddylation; shares compounds with CSN inh; Csn5 deneddylation of SCF-Nedd8OG, fluorescence polarization, 90 min; inhibition, % at 16.6 µM; 62% of 540 active; AID 720654; in the data active = inhibition above about 50%;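 also: 0% = DMSO with enzyme and 100% = no enzyme wells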
# MMP2 cntr CSN: MMP-2 (human) inhibition, counter-screen for CSN hits. shares compounds with CSN inh. 33% of 540 active. recombinant MMP-2, FRET substrate fluorescence, 60 min. inhibition, % at 16.6 µM;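 active = corrected plate-normalized z-score of 5 or more, or -5 or less, or inhibition of 15% or more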;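 also: plate controls were DMSO wells with enzyme for no effect and buffer wells lacking MMP-2 for full effect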
# Target sequence (P08253 whole entry, looked up): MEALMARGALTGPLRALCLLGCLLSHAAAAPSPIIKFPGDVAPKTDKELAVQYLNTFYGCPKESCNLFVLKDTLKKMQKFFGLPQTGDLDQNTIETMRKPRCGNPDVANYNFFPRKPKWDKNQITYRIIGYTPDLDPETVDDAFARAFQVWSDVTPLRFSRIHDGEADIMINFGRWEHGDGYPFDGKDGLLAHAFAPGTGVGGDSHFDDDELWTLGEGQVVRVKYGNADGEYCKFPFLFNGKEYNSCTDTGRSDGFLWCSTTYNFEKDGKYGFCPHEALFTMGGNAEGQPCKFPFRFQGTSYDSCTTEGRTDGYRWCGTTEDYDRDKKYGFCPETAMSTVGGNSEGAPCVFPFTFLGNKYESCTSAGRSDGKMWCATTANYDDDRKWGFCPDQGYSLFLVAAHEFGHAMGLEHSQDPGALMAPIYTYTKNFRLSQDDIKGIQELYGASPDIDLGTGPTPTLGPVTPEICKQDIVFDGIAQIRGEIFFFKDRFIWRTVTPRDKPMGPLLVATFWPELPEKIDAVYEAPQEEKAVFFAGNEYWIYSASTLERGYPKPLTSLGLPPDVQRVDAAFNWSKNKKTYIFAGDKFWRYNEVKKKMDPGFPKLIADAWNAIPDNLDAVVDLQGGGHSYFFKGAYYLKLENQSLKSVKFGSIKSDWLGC
# Thrombin cntr: counter-screen for CSN deneddylation inhibitors: bovine thrombin inhibition | shares compounds with CSN inh | bovine thrombin cleavage of Ub4-pepOG, fluorescence polarization | inhibition, % at 16.6 µM | 49% of 540 active | AID 720656;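 active = inhibition at or above a set limit, with a fluorescence interference ratio between 0.5 and a set maximum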
# Starred values were filed as active, the others as inactive; i = inactive; ? = inconclusive; . = no result given; + = active, no number. Sampled rows, rich in hits. Any-hit rate of the full collection: about 2.2%.
SMILES,Myeloid diff MLP,CSN inh,Exocytosis inh,HNF4A DNA FP,CSN5 deneddyl,MMP2 cntr CSN,Thrombin cntr
CCN(C1CCCCC1)S(=O)(=O)c1cc2c3c(c1)CCN3C(=O)CC2,i,-5,1,-2,.,.,.
CCN1/C(=C/c2ccc3cc(C)ccc3[n+]2C)Sc2ccc3sccc3c21,i,137*,62*,180,-16,11,67*
Cc1[nH]c(=O)c(C#N)c(C)c1CCC(=O)Nc1cc(S(C)(=O)=O)ccc1Cl,?,4,-11,3,.,.,.
O=C(N/N=C/C=C/c1ccc([N+](=O)[O-])cc1)c1cccs1,i,56*,-2,56*,.,59*,30*
O=C(NC(C(=O)c1ccccc1)c1ccccc1)c1ccccc1 (centres undefined),i,3,4,0,.,.,.
CC(COc1ccc(C(C)C)cc1)NC(=O)c1ccc(Br)o1 (centres undefined),i,-4,2,6,.,.,.
Cc1ccc(CNC(=O)CSc2nc3c(sc4ccccc43)c(=O)n2CCCN2CCCC2)cc1,i,4,52,0,.,.,.
Cc1ccc2c(C)c(C(=O)NCCN3CCOC3=O)oc2c1C,i,3,14,-3,.,.,.
Cc1cc(C)c2cccc(NC(=S)NC(=O)c3ccccc3)c2n1,i,-1,7,5,.,.,.
Cc1[nH]c2ccccc2c1/C=N/Nc1ccc([N+](=O)[O-])cc1,+,49*,-2,68*,75*,5,44*
COc1cc(/C=C2\SC(=S)N(NC(=O)c3ccccc3O)C2=O)ccc1O,i,50*,32,41*,58*,-5,63*
CCN1/C(=C/c2ccc3cc(C)ccc3[n+]2CC)Sc2cc(C)ccc21,?,56*,85*,109*,60*,-6,33
O=C1Nc2ccc(Br)cc2C12NNc1ccccc1O2 (centres undefined),+,52*,-4,95,129*,-15,17*
Cc1cc(F)ccc1-c1cc(C(=O)NCc2ccc(C(F)(F)F)cc2)[nH]n1,i,0,-6,-3,.,.,.
CCCn1c(N)c(N(CCOC)C(=O)COC(=O)CSc2cc(C)c3ccccc3n2)c(=O)[nH]c1=O,i,5,-3,-3,.,.,.
CN(C)C(=O)CN1C(=O)NC(c2ccccc2)(c2ccccc2)C1=O,i,0,-10,2,.,.,.
CC1(C)Cc2c(sc(NC(=O)COc3cccc4ccccc34)c2C#N)C(C)(C)N1,.,101*,45,214*,-28,-9,-6
COc1ccc(OC)c(C2C(C(=O)c3ccco3)=C(O)C(=O)N2CC2CCCO2)c1 (centres undefined),i,1,11,0,.,.,.
O=C(Nc1ccc(Nc2ccncc2)cc1)c1ccc(Nc2ccnc3ccc([N+](=O)[O-])cc23)cc1[N+](=O)[O-],i,54*,-9,5,.,36*,-14
CCOC(=O)/C(=C/c1ccc(N2CCC(c3ccccc3)=N2)cc1)C(C)=O,i,40*,5,29,189*,-71*,-32
O=C(C1=C(O)C(=O)N(c2nc3ccc(Cl)cc3s2)C1c1ccco1)c1ccco1 (centres undefined),i,44*,16,-23,53*,12,15*
CCN1/C(=C/c2ccc3ccccc3[n+]2CCCS(=O)(=O)[O-])C=Cc2cc(C)ccc21,i,9,12,7,.,.,.
O=Cc1cn(-c2ccccc2)nc1-c1cc2cc(O)ccc2oc1=O,i,84*,1,-10,-19,5,15
COC(=O)c1ccc(NC(=O)c2ccc(NC(=O)c3ccco3)cc2)cc1,i,67*,-1,102*,104*,6,-6
COC1=C/C(=C/c2c(N)n3nc(-c4ccc(C)cc4)sc3nc2=O)C=CC1=O,.,78*,4,60*,.,6,76*
COc1cc([N+](=O)[O-])cc(/C=C2/SC(=S)N(Cc3ccccc3)C2=O)c1O,.,40*,11,42*,.,-1,44*
CCCCN(C)CC(O)Cn1cc(/C=C/C(=O)c2cccs2)c2ccccc21 (centres undefined),i,41*,44,24,67*,-7,32*
CCn1c(SCC(=O)N2CCN(c3ccccc3)CC2)nc2c([nH]c3ccccc32)c1=O,i,0,-4,0,.,.,.
